# Assay results as given in PubChem BioAssay.
# Active and inactive are the calls of the source.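 Rule for the calls, unless noted: active = inhibition above 20% together with a positive visual image hit; inconclusive = visual image hit but inhibition not above 20%; inactive = no visual image hit.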
# Columns and labels:
# [1] = inhibitors of TNFa-induced NFkB p65 translocation, primary screen, imaging, HUVEC, MLSMR starter and 10KST1 sets (AID 438); settings: HUVEC TNFa-induced p65 nuclear translocation; cell count: measured here: nuclei count (cytotoxicity indicator), at 2.08 µM; inhibition: at 2 µM, stronger effect = higher value, 0% TNFa-plus-vehicle, 100% no-TNFa wells;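 note: compound added about 3h40 before a 20 min TNFalpha stimulation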;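 for inhibition: signal is the nuclear over cytoplasmic p65 intensity ratio per well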
# [2] = reduction of polyQ htt aggregates in cells – imaging, exon1htt(103Q)mCFP cells, high-content imaging, primary screen (AID 483;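 active = visual image review flags a hit and inhibition of aggregation exceeds 20%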;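 note: compound exposure lasted 3 days before fixation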;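 for nuclei count: percent of the per-plate median nuclei count of sample wells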); settings: exon1htt(103Q)mCFP cell line, aggregate imaging, at 2 µM; inhibition of aggregation: stronger effect = higher value; nuclei count: measured here: cell count, toxicity
# [3] = endothelial E-selectin expression blockers – imaging, HUVEC, immunofluorescence, MLSMR starter and 10KST1 sets, primary screen (AID 487;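 active = visually confirmed hit in the image check and inhibition above 20%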;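 for inhibition: signal is fraction of cell area covered by stained E-selectin grains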;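 for nuclei count: 100% = median nuclei count of all wells on the same plate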); settings: HUVEC TNFalpha-induced E-selectin immunofluorescence imaging, at 2 µM; inhibition: stronger effect = higher value; nuclei count: measured here: cell number, toxicity
# [4] = molecular target: Voltage-gated potassium channel subunit beta-2 (Rattus norvegicus) (UniProt P62483); test: inhibitors of rat Kvbeta2 reductase activity – biochemical, NADPH fluorescence, primary screen (AID 622;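 active = fluorescence slope higher than the sample average by over 3 SD, cut at about -0.22 in these data, passing the limit was not always enough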;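 note: slope of raw intensity against log time taken from 70 to 1610 s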); settings: recombinant KvBeta, 4-cyanobenzaldehyde reduction, at 10 µM, stronger effect = higher value
# Sequence of Voltage-gated potassium channel subunit beta-2 (Rattus norvegicus) (P62483 whole entry, looked up): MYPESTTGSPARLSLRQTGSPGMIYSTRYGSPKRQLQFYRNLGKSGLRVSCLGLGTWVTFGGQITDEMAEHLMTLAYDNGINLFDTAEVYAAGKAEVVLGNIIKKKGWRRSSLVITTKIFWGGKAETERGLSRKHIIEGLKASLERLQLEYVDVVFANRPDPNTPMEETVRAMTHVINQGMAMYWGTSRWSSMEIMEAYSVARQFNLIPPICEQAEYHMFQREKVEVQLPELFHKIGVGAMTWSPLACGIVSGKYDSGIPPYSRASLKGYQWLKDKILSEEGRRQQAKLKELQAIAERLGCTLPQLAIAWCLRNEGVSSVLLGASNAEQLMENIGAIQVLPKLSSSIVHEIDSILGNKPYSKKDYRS
# [5] = molecular target: Voltage-gated potassium channel subunit beta-2 (Rattus norvegicus) (UniProt P62483); test: enhancers of rat Kvbeta2 NADPH turnover – biochemical, NADPH fluorescence, primary screen (AID 623;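 active = NADPH fluorescence slope more negative than the mean of all samples by about 3 SD, 99.7% confidence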;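 note: fluorescence intensity change per second fitted from 20 to 320 s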); settings: Recombinant KvBeta, NADPH fluorescence decrease slope, 10 min; at 10 µM; stronger effect = lower value
# [6] = molecular target: Muscarinic acetylcholine receptor M4 (Homo sapiens) (UniProt P08173); test: M4-linked GIRK flux change, two-sided – cell-based, HEK293 M4/GIRK, thallium flux, BTC-AM, M4 allosteric agonist project, primary screen (AID 625;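 active = fluorescence slope after compound addition differing from the mean of all tested samples at 99.7% confidence, mostly higher but some lower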;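 note: thallium influx through GIRK channels coupled to M4 in HEK293 cells with BTC-AM dye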); settings: at 10 µM, actives lie on both sides
# Sequence of Muscarinic acetylcholine receptor M4 (Homo sapiens) (P08173 whole entry, looked up): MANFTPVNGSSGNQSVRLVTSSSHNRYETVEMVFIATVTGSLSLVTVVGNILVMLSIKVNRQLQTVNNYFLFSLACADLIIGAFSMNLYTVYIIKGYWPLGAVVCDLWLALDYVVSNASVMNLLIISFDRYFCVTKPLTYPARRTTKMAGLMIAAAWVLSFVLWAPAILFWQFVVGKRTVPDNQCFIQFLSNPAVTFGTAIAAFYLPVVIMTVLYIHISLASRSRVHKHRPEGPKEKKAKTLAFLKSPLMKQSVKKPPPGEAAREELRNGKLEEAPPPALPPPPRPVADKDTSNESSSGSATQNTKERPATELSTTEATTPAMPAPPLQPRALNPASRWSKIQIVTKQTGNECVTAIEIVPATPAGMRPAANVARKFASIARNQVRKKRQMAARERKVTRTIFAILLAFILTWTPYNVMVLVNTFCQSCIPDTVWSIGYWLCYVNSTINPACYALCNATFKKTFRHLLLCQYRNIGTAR
# How it was run: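 Material: M4/GIRK1/GIRK2 stable HEK293 cell line. Medium: pH 7.3 thallium assay buffer. Dosing: single compound concentration, 10 µM final. Schedule: 1 h dye loading, 2 min kinetic read. Measured by: kinetic fluorescence with BTC-AM dye. Read-out: post-addition slope, 15–24 s, of baseline-normalized fluorescence. Benchmarks: carbachol and DMSO controls.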
# [7] = blockers of RIG-like receptor reporter activation – cell-based, Sendai virus stimulus, luciferase, 10K MLSCN set, TLR/RLR signaling modifier project, primary screen (AID 602276;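 active = inhibition at or above 50% at 10 µM; inactive = inhibition below 50%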;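 note: firefly luciferase from ISG56 promoter only with Renilla not read in this screen; 0% = Sendai virus plus DMSO and 100% = medium plus DMSO without virus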); settings: HEK293 RL24 IRF3 luciferase reporter, at 10 µM, stronger effect = higher value
# [8] = TLR3 IRF3 reporter activation blockers – cell-based, poly I:C stimulus, luciferase, 10K MLSCN set, primary screen (AID 602277;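 active = inhibition of the reporter signal at or above 50%; inactive = inhibition below 50%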); settings: HEK293-TLR3 RL24 IRF3 luciferase reporter, at 10 µM, stronger effect = higher value
compound,measurement,setting,value
Cc1ccc(C)c(N2CCN(C(=O)C3CCN(S(=O)(=O)c4c(C)noc4C)CC3)CC2)c1,cell count,[1],448
same,inhibition,[1],-10.8% (inactive)
same,inhibition of aggregation,[2],30.5% (inactive)
same,nuclei count,[2],77%
same,inhibition,[3],-17.6% (inactive)
same,nuclei count,[3],99.8%
same,fluorescence slope,[4],-0.474 (inactive)
same,NADPH fluorescence slope,[5],-8.1e-06 (inactive)
same,fluorescence slope,[6],0.00554 (inactive)
same,inhibition,[7],11.3% (inactive)
same,inhibition,[8],-1.19% (inactive)
Cc1cccc(N(C)C(=O)c2cc3cc4ccc(C)cc4nc3o2)c1,cell count,[1],214
same,inhibition,[1],-0.3% (inactive)
same,inhibition of aggregation,[2],11.5% (inactive)
same,nuclei count,[2],92.4%
same,inhibition,[3],-24.7% (inactive)
same,nuclei count,[3],109%
same,fluorescence slope,[4],-0.396 (inactive)
same,NADPH fluorescence slope,[5],-2.9e-05 (inactive)
same,fluorescence slope,[6],0.00523 (inactive)
same,inhibition,[7],37.8% (inactive)
same,inhibition,[8],-34.7% (inactive)
COC(=O)c1cc(Oc2ccc(C(=O)OC)cc2N)cc(C(=O)OC)c1,cell count,[1],278
same,inhibition,[1],-12.5% (inactive)
same,inhibition of aggregation,[2],1% (inactive)
same,nuclei count,[2],106%
same,inhibition,[3],-19% (inactive)
same,nuclei count,[3],108%
same,fluorescence slope,[4],-0.467 (inactive)
same,NADPH fluorescence slope,[5],-0.000384 (inactive)
same,fluorescence slope,[6],0.00407 (inactive)
same,inhibition,[7],-3.38% (inactive)
same,inhibition,[8],8.08% (inactive)
COC(=O)c1ccccc1NC(=O)CSc1nnnn1C1CCCCC1,cell count,[1],309
same,inhibition,[1],-3.7% (inactive)
same,inhibition of aggregation,[2],-19.4% (inactive)
same,nuclei count,[2],108%
same,inhibition,[3],-39.4% (inactive)
same,nuclei count,[3],81.2%
same,fluorescence slope,[4],-0.545 (inactive)
same,NADPH fluorescence slope,[5],-3.8e-05 (inactive)
same,fluorescence slope,[6],0.00503 (inactive)
same,inhibition,[7],3.68% (inactive)
same,inhibition,[8],20.1% (inactive)
CC(Sc1nnc(-c2cc3ccccc3o2)n1-c1ccccc1)C(=O)O (stereo not drawn),cell count,[1],613
same,inhibition,[1],0.8% (inactive)
same,inhibition of aggregation,[2],14.7% (inactive)
same,nuclei count,[2],105%
same,inhibition,[3],-223% (inactive)
same,nuclei count,[3],108%
same,fluorescence slope,[4],-0.585 (inactive)
same,NADPH fluorescence slope,[5],-5.2e-05 (inactive)
same,fluorescence slope,[6],0.00554 (inactive)
same,inhibition,[7],21.2% (inactive)
same,inhibition,[8],39.8% (inactive)
OCCN1CCN(CC(O)COc2ccc3ccccc3c2)CC1 (stereo not drawn),cell count,[1],581
same,inhibition,[1],-10.8% (inactive)
same,inhibition of aggregation,[2],0.6% (inactive)
same,nuclei count,[2],101%
same,inhibition,[3],-51.6% (inactive)
same,nuclei count,[3],106%
same,fluorescence slope,[4],-0.414 (inactive)
same,NADPH fluorescence slope,[5],-7.3e-05 (inactive)
same,fluorescence slope,[6],0.00595 (inactive)
same,inhibition,[7],11.6% (inactive)
same,inhibition,[8],15.2% (inactive)
COC(=O)c1nc2n(n1)C(c1ccc(OC)c(OC)c1)C(C(=O)OC1CCCCC1)=C(C)N2 (stereo not drawn),cell count,[1],603
same,inhibition,[1],-14.8% (inactive)
same,inhibition of aggregation,[2],-3.4% (inactive)
same,nuclei count,[2],99.2%
same,inhibition,[3],26.7% (inactive)
same,nuclei count,[3],89.6%
same,fluorescence slope,[4],-0.315 (inactive)
same,NADPH fluorescence slope,[5],-5.5e-05 (inactive)
same,fluorescence slope,[6],0.00696 (inactive)
same,inhibition,[7],4.26% (inactive)
same,inhibition,[8],12.6% (inactive)
O=C(NC1CC2CCC1C2)c1ccc(CN2CCOCC2)cc1 (stereo not drawn),cell count,[1],362
same,inhibition,[1],6.1% (inactive)
same,inhibition of aggregation,[2],4.3% (inactive)
same,nuclei count,[2],91.8%
same,inhibition,[3],-7.2% (inactive)
same,nuclei count,[3],99.5%
same,fluorescence slope,[4],-0.466 (inactive)
same,NADPH fluorescence slope,[5],-5.1e-05 (inactive)
same,fluorescence slope,[6],0.0046 (inactive)
same,inhibition,[7],-25.1% (inactive)
same,inhibition,[8],-53.4% (inactive)
